# From PubChem
# A selection: hits, their analogues and other compounds. The true share with any hit is near 2.5%.
# Tb MetRS inh – T. brucei MetRS inhibitors, primary screen, biochemical, luminescence; AID 624268, 2012; purified T. brucei MetRS, ATP depletion, Kinase-Glo luminescence; 0.4% of 360,000 active; inhibition, % at 11.9 µM;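 active means inhibition above a per-plate cutoff of the control wells' mean inhibition plus 3 SD, cut at about 5.5% in these data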;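 further: 0% = DMSO wells median and 100% = median of wells with control inhibitor compound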
#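 Material – parasite MetRS enzyme · Medium – HEPES-MgCl2-KCl buffer plus DTT, spermine, BSA, pyrophosphatase · Reagent – ATP, methionine and E. coli bulk tRNA substrates · Times – 15 min enzyme-compound preincubation, 2 h reaction, 10 min detection, 25 °C · Measured by – luminescence of leftover ATP · Evaluation – percent inhibition relative to median high and low control wells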
# Bfl-1 A1 inh – caspase 3/7 activation in MEF A1-2A-BIM cells, primary screen, A1 inhibitor project, cell-based, luminescence, HTS. Caspase-Glo 3/7 luminescence, 3 h; percent of clofoctol response, vehicle zero. caspase activation, % (concentration not given with the values). 0.066% of 330,000 active;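 active means over half of replicate activation scores above 10%, or exactly half above 10 with the replicate mean above 10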
# NLRP3 yeast inh – NALP3 inflammasome inhibitors in reconstituted yeast, primary screen, luminescence, uHTS; Yeast reconstituted NLRP3/ASC/caspase-1, beta-gal luminescence, 24 h; AID 2825, 2010; 0.39% of 330,000 active; inhibition, % at 10 µM;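 active means inhibition of 50% or more; inactive means inhibition below 50%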;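 further: plate controls were induced DMSO wells for no effect and uninduced yeast grown without galactose for full effect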
# NALP1 yeast inh – NALP1 inflammasome inhibitors in reconstituted yeast, colorimetric, S. cerevisiae, triplicate retest; inhibition, % at 10 µM; S. cerevisiae NALP1/ASC/caspase-1 growth, X-gal OD620, 72 h; AID 2071, 2009; 0.61% of 280,000 active; in the data active means inhibition mostly above about 24%, no sharp cut-off; inactive means mostly below about 32%
# MC4R antag cAMP – MC4R antagonists of cAMP signaling, primary screen, cell-based, TR-FRET, antagonist arm of biased-ligand search. Melanocortin receptor 4 (Homo sapiens), P32245. MC4R-expressing cells, MTII-stimulated cAMP, LANCE TR-FRET. inhibition, % at 6.5 µM. 0.48% of 360,000 active. AID 540295, 2011;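 active means inhibition above its plate's cutoff, the mean of tested wells on that plate plus 3 SD, cut at about 29% in these data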;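 further: 0% = Melanotan II alone and 100% = Melanotan II plus saturating MCL0020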
# Target sequence (P32245 whole entry, looked up): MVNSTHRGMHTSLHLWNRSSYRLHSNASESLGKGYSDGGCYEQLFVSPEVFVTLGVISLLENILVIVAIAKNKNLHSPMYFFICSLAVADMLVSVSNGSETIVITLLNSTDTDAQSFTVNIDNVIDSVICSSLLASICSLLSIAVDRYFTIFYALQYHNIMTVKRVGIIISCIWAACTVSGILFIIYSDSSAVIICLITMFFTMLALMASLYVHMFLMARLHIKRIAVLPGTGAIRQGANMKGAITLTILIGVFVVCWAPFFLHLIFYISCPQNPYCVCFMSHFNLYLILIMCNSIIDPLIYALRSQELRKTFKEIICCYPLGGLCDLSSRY
#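 Test system: U2OS cells stably expressing human melanocortin 4 receptor (MC4R); also added: Melanotan II challenge; compound: 6.5 µM single dose; timing: 30-min compound preincubation, 1-h Melanotan II challenge, 1-h detection, room temperature; signal: Eu-cAMP/anti-cAMP TR-FRET, emission 671 nm; repeats: one well per compound, no replicates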
# MC4R ag barr – MC4R agonists recruiting beta-arrestin, primary screen, cell-based, luminescence, agonist arm of biased-ligand search; U2OS MC4R beta-arrestin complementation; percent of melanotan II response, DMSO zero; activation, % at 8.9 µM; 0.98% of 360,000 active; AID 540308, 2011;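 active means activation above a per-plate cutoff, the mean activation of sample wells on that plate plus 3 SD, cut at about 8% in these data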
# cAMP nonselect – nonselective cAMP signaling inhibitors, parental cells, counter-screen for MC4R biased antagonist project, cell-based, TR-FRET, U2OS, forskolin, triplicate. shares compounds with MC4R antag cAMP. LANCE TR-FRET. inhibition, % at 6.5 µM. 26% of 1,600 active. AID 602193, 2012;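 active means mean inhibition over triplicates above the low-control well mean plus 3 SD, set per campaign, cut at about 13% in these data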;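 further: signal is single emission at 671 nm which falls as cellular cAMP rises; 0% = forskolin-stimulated wells and 100% = buffer without forskolin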
# MC4R antag conf – MC4R cAMP antagonists, retest, confirmation, cell-based, TR-FRET; shares compounds with MC4R antag cAMP; MC4R-expressing cells, MTII-stimulated cAMP; inhibition, % at 6.5 µM; 27% of 1,600 active; AID 602195, 2012; in the data active means inhibition above about 29%;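 further: 0% = agonist stimulated wells alone and 100% = agonist stimulated wells plus saturating reference antagonist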
# * = called active by the depositor; · = not tested or not shown.
SMILES,Tb MetRS inh,Bfl-1 A1 inh,NLRP3 yeast inh,NALP1 yeast inh,MC4R antag cAMP,MC4R ag barr,cAMP nonselect,MC4R antag conf
COc1ccc(S(=O)(=O)N(C)C)cc1NC(=O)COC(=O)c1nn(C)c(=O)c2ccccc12,0.4,-0.3,9.5,3.2,33.7*,0.6,6.3,13.5
Cc1ccc(NC(=O)CSc2nnc(Cc3ccccc3)o2)cc1,-0.1,-0.6,-0.2,-0.5,-3.6,-0.4,·,·
C[C@H](CO)N1C[C@H](C)[C@H](CN(C)S(=O)(=O)c2cccc(F)c2)Oc2cc(Br)ccc2S1(=O)=O,0.9,·,·,·,19.6,0.8,·,·
O=C1CN(C(=O)Cn2ncc(Cl)c(Cl)c2=O)c2ccccc2N1,-0.1,·,·,-8.1,44.5*,2.1,20.1*,30.3*
O=C(OC1CCOC1=O)c1cc(-c2cccs2)nc2ccccc12 (centres undefined),-0.1,-1.5,2.8,3.0,35.2*,0.6,25.7*,37.6*
CCOC(=O)Cn1c(=O)oc2cc(S(=O)(=O)N3CCc4ccccc43)ccc21,0.1,1.6,7.5,-4.0,30.3*,0.9,11.5,13.1
Cn1c(=O)c2c(-c3ccccc3)n(-n3cnnc3)cc2n(C)c1=O,0.2,-1.0,3.5,5.2,28.7*,-1.5,2.0,10.4
CC(C)C[C@@H](CNCC(=O)[C@H](Cc1ccccc1)NC(=O)c1[nH]cnc1C(=O)N[C@@H](C)CN)NC(=O)c1nc[nH]c1C(=O)N[C@@H](CC(=O)O)C(=O)O,-0.2,·,·,·,-4.3,0.2,·,·
Cc1ccc(NC(=O)CN(C)C(=O)Cn2ncc(Cl)c(Cl)c2=O)cc1,0.2,0.0,·,17.9,29.8*,-0.7,25.6*,24.4
Clc1cc(-c2ccccc2)nc(-c2ccccc2)n1,-0.1,-0.1,12.4,·,30.0*,-0.7,16.6*,29.4*
CC(=O)c1nc2ccccc2n1S(=O)(=O)c1ccc(Cl)cc1,-0.5,0.1,-3.3,1.8,-2.5,-1.5,·,·
CCCc1nnc(NC(=O)CC(C)c2ccccc2)s1 (centres undefined),-1.1,0.6,31.0,-5.8,29.7*,1.7,-15.1,-29.3
COc1ccc2[nH]c3c(=S)nc[nH]c3c2c1,0.1,-0.1,21.1,-31.9,37.8*,-1.7,4.5,12.7
Cc1ccc(C(=O)C(C)OC(=O)c2cc3cc([N+](=O)[O-])ccc3oc2=O)cc1 (centres undefined),0.2,-0.1,12.6,20.6,33.4*,-3.3,7.8,13.5
O=S(=O)(NCc1ccco1)c1cnc(Cl)c(Br)c1,-0.9,0.1,17.1,6.3,41.9*,-1.6,30.5*,66.7*
CCOc1ccc(OCCC(=O)OCC(=O)NCc2ccc(Cl)cc2)cc1,-0.1,1.5,4.4,·,14.1,3.7,·,·
C#CCOCCOCCOCCNc1nc(N2CCN(C(=O)CCCCCCCCCCNC(=O)[C@H](CCCCN)n3cc(C)nn3)CC2)nc(N2CCN(C(=O)CCCCCCCCCCNC(=O)[C@@H]([C@H](C)O)n3cc(C)nn3)CC2)n1,-0.3,2.6,4.5,·,8.3,-1.3,·,·
O=C(/C=C/c1ccc(S(=O)(=O)NCc2ccco2)cc1)N1CCN(c2ccccc2)CC1,-0.1,0.5,13.5,12.2,30.6*,0.7,1.4,-4.0
Cc1ccc(S(=O)(=O)N2CCN(C(=O)c3ccc(Br)o3)CC2)c(C)c1,-0.8,-1.2,34.6,19.3,-2.2,-0.4,·,·
CNC(=S)N(CCc1ccc(S(N)(=O)=O)cc1)C1CC(=O)N(c2ccccc2F)C1=O (centres undefined),-0.2,0.4,-0.2,22.2,23.8,-1.3,·,·
CC(CNC(=O)COC(=O)c1ccco1)c1ccccc1 (centres undefined),-0.2,-0.2,10.7,·,8.2,0.0,·,·
CC(OC(=O)CCC1CCCCC1)C(=O)Nc1ccc(S(N)(=O)=O)cc1 (centres undefined),-0.3,-0.9,5.5,·,-0.1,-1.9,·,·
COc1ccc(S(=O)(=O)n2cccc2)c(OC)c1,0.0,0.1,-12.4,-5.3,-0.6,-0.8,·,·
COc1ccc(/C=N/Nc2nc(Nc3ccccc3)nc(N3CCCC3)n2)cc1[N+](=O)[O-],0.1,1.7,28.3,0.7,32.4*,2.9,2.0,0.9
CCN(CC)CCNc1nc(C(F)(F)F)nc2c1nnn2Cc1ccccc1,-0.1,0.0,16.4,-6.8,-0.9,1.1,·,·
SMILES,Tb MetRS inh,Bfl-1 A1 inh,NLRP3 yeast inh,NALP1 yeast inh,MC4R antag cAMP,MC4R ag barr,cAMP nonselect,MC4R antag conf
Cc1cc(C)nc(NS(=O)(=O)c2ccc(NC(=O)C3COc4ccccc4O3)cc2)n1 (centres undefined),-0.1,0.6,-40.4,5.6,29.2*,-1.0,2.0,2.9
CC(=O)Nc1ccc(NC(=O)c2nc(S(=O)(=O)Cc3cccc(C)c3)ncc2Cl)cc1,0.3,0.7,14.8,5.5,42.9*,-5.9,14.2*,27.8
O=C(Cn1ncc(Cl)c(Cl)c1=O)NCC1CCCCC1,0.8,10.0*,·,39.9,57.9*,0.4,32.9*,56.2*
Nc1nc(COc2ccccc2)cs1,-0.5,-0.9,8.1,-16.3,5.5,-2.6,·,·
COc1ccc(C(=O)Nc2ccccc2C(=O)Nc2ccncc2)cc1,-0.3,-5.2,14.7,-3.6,3.5,-3.4,·,·
CC(C)(C)OC(=O)n1cc(/C=N/NC(=O)c2ccco2)c2ccccc21,0.6,0.9,17.9,18.7,2.0,-2.7,·,·
CN(C)C(=O)c1cccn1-c1ncc(C(F)(F)F)cc1Cl,-0.7,-0.2,6.2,-21.8,9.0,2.9,·,·
Cc1cccc(C)c1NC(=O)CCCSc1nnc(N)s1,-0.6,-0.2,8.4,3.2,32.8*,0.4,-1.2,-7.3
COc1ccc(C(=O)OCC(=O)NC(C)CCc2ccccc2)cc1OC (centres undefined),-0.3,0.0,14.4,3.7,31.0*,0.6,-0.7,2.2
COc1cc(CNC(C)(C)CO)cc(Br)c1OCc1ccc(Cl)cc1,-0.6,1.9,-14.9,29.7,0.1,1.9,·,·
C=CCOc1ccc(CN(C)C(=O)c2ccc(CNS(=O)(=O)c3ccc(C)c(C)c3)cc2)cc1,0.4,-0.1,14.0,·,7.5,-2.1,·,·
O=C1C=CC(=O)N1CCNc1ncc(C(F)(F)F)cc1Cl,0.4,·,-46.1,54.6*,52.8*,-1.5,-4.6,23.7
